Experimental data from ChEMBL document CHEMBL4145521, “Regioselective synthesis of 3,4-diaryl-5-unsubstituted isoxazoles, analogues of natural cytostatic combretastatin A4” (Eur J Med Chem, 2018).

Tests used:
Format in all cases: functional
RXF 393 = assay: Cytotoxicity against human RXF393 cells assessed as cell growth at 1 uM incubated for 48 hrs by sulforhodamine B assay relative to control; conditions: RXF 393, 48 h, read-out: Activity
HCC 2998 = assay: Cytotoxicity against human HCC2998 cells assessed as cell growth at 10 uM incubated for 48 hrs by sulforhodamine B assay relative to control; conditions: HCC 2998, 48 h, read-out: Activity
CCRF-CEM = assay: Cytotoxicity against human CCRF-CEM cells assessed as cell growth at 10 uM incubated for 48 hrs by sulforhodamine B assay relative to control; conditions: read-out: Activity
Malme-3M [1] = assay: Cytotoxicity against human MALME-3M cells incubated for 48 hrs by sulforhodamine B assay
MDA-MB-468 = assay: Cytotoxicity against human MDA-MB-468 cells assessed as cell growth at 100 uM incubated for 48 hrs by sulforhodamine B assay relative to control; conditions: MDA-MB-468, 48 h, read-out: Activity
Malme-3M [2] = assay: Cytotoxicity against human MALME-3M cells assessed as cell growth at 100 uM incubated for 48 hrs by sulforhodamine B assay relative to control; conditions: read-out: Activity
HCT-15 = assay: Cytotoxicity against human HCT15 cells assessed as cell growth at 1 uM incubated for 48 hrs by sulforhodamine B assay relative to control; conditions: HCT-15, 48 h, read-out: Activity
SK-MEL-2 = assay: Cytotoxicity against human SK-MEL-2 cells assessed as cell growth at 100 uM incubated for 48 hrs by sulforhodamine B assay relative to control; conditions: SK-MEL-2, 48 h, read-out: Activity
NCI/ADR-RES [3] = assay: Cytotoxicity against human NCI/ADR-RES cells incubated for 48 hrs by sulforhodamine B assay
SNB-19 = assay: Cytotoxicity against human SNB19 cells assessed as cell growth at 0.01 uM incubated for 48 hrs by sulforhodamine B assay relative to control; conditions: SNB-19, 48 h, read-out: Activity
OVCAR-5 = assay: Cytotoxicity against human OVCAR5 cells assessed as cell growth at 0.1 uM incubated for 48 hrs by sulforhodamine B assay relative to control; conditions: OVCAR-5, 48 h, read-out: Activity
CAKI-1 = assay: Cytotoxicity against human Caki1 cells assessed as cell growth at 0.1 uM incubated for 48 hrs by sulforhodamine B assay relative to control; conditions: CAKI-1, 48 h, read-out: Activity
TK-10 [4] = assay: Cytotoxicity against human TK10 cells assessed as cell growth at 0.1 uM incubated for 48 hrs by sulforhodamine B assay relative to control; conditions: TK-10, 48 h, read-out: Activity
T47D = assay: Cytotoxicity against human T47D cells assessed as cell growth at 10 uM incubated for 48 hrs by sulforhodamine B assay relative to control; conditions: read-out: Activity
NCI/ADR-RES [5] = assay: Cytotoxicity against human NCI/ADR-RES cells assessed as cell growth at 100 uM incubated for 48 hrs by sulforhodamine B assay relative to control; conditions: read-out: Activity
UACC-62 = assay: Cytotoxicity against human UACC62 cells assessed as cell growth at 10 uM incubated for 48 hrs by sulforhodamine B assay relative to control; conditions: UACC-62, 48 h, read-out: Activity
SN12C = assay: Cytotoxicity against human SN12C cells assessed as cell growth at 100 uM incubated for 48 hrs by sulforhodamine B assay relative to control; conditions: read-out: Activity
SNB-75 = assay: Cytotoxicity against human SNB75 cells assessed as cell growth at 0.1 uM incubated for 48 hrs by sulforhodamine B assay relative to control; conditions: SNB-75, 48 h, read-out: Activity
TK-10 [6] = assay: Cytotoxicity against human TK10 cells assessed as cell growth at 0.01 uM incubated for 48 hrs by sulforhodamine B assay relative to control; conditions: TK-10, 48 h, read-out: Activity
OVCAR-8 = assay: Cytotoxicity against human OVCAR8 cells assessed as cell growth at 100 uM incubated for 48 hrs by sulforhodamine B assay relative to control; conditions: OVCAR-8, 48 h, read-out: Activity
OVCAR-3 = assay: Cytotoxicity against human OVCAR3 cells assessed as cell growth at 100 uM incubated for 48 hrs by sulforhodamine B assay relative to control; conditions: OVCAR-3, 48 h, read-out: Activity
MDA-MB-231 = assay: Cytotoxicity against human MDA-MB-231 cells incubated for 48 hrs by sulforhodamine B assay; conditions: MDA-MB-231, 48 h
COLO 205 = assay: Cytotoxicity against human COLO205 cells assessed as cell growth at 0.1 uM incubated for 48 hrs by sulforhodamine B assay relative to control; conditions: COLO 205, 48 h, read-out: Activity
HOP-92 = assay: Cytotoxicity against human HOP92 cells assessed as cell growth at 100 uM incubated for 48 hrs by sulforhodamine B assay relative to control; conditions: HOP-92, 48 h, read-out: Activity
SR = assay: Cytotoxicity against human SR cells assessed as cell growth at 0.1 uM incubated for 48 hrs by sulforhodamine B assay relative to control; conditions: read-out: Activity
Paracentrotus lividus = assay: Antimitotic activity against Paracentrotus lividus embryo assessed as embryo spinning after 15 mins to 20 hrs by light microscopy
Summary of the method: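 Free-swimming blastulae from the same culture were used just after hatching (8–10 h post-fertilization). They were kept in filtered seawater at room temperature and exposed to 2-fold decreasing concentrations. Spinning at the well bottom instead of forward swimming was monitored from 15 min to 20 h under light microscopy. The effective threshold concentration was recorded from duplicates.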

NCI-H522 = assay: Cytotoxicity against human NCI-H522 cells assessed as cell growth at 10 uM incubated for 48 hrs by sulforhodamine B assay relative to control; conditions: NCI-H522, 48 h, read-out: Activity
OVCAR-4 = assay: Cytotoxicity against human OVCAR4 cells assessed as cell growth at 100 uM incubated for 48 hrs by sulforhodamine B assay relative to control; conditions: OVCAR-4, 48 h, read-out: Activity
SK-MEL-5 = assay: Cytotoxicity against human SK-MEL-5 cells assessed as cell growth at 1 uM incubated for 48 hrs by sulforhodamine B assay relative to control; conditions: SK-MEL-5, 48 h, read-out: Activity
IGROV-1 = assay: Cytotoxicity against human IGROV1 cells assessed as cell growth at 0.01 uM incubated for 48 hrs by sulforhodamine B assay relative to control; conditions: IGROV-1, 48 h, read-out: Activity
U-251 = assay: Cytotoxicity against human U251 cells assessed as cell growth at 100 uM incubated for 48 hrs by sulforhodamine B assay relative to control; conditions: U-251, 48 h, read-out: Activity

For `COc1ccc(-c2nocc2-c2cc(OC)c(OC)c(OC)c2)cc1`, the growth at 1 µM (RXF 393) was -7%, the growth at 10 µM (HCC 2998) was 25% and the growth at 10 µM (CCRF-CEM) was 24%. It also gave an LC50 (concentration killing 50% of cells) (Malme-3M [1]; read-out: LC50) of over 100 µM, a TGI (Malme-3M [1]; read-out: TGI) of 45.5 µM and an LC50 (concentration killing 50% of cells) (Malme-3M [1]; read-out: pLC50 (converted)) of over 100 µM. The TGI (Malme-3M [1]; read-out: pTGI (converted)) was 45.7 µM, the growth at 100 µM (MDA-MB-468) was -19% and the growth at 100 µM (Malme-3M [2]) was -31%. It also gave a growth at 1 µM (HCT-15) of 23%, a growth at 100 µM (SK-MEL-2) of -8% and a GI50 (NCI/ADR-RES [3]; read-out: GI50) of 0.0538 µM. The LC50 (NCI/ADR-RES [3]; read-out: LC50) was over 100 µM, the TGI (NCI/ADR-RES [3]; read-out: TGI) was 37.2 µM and the GI50 (NCI/ADR-RES [3]; read-out: pGI50 (converted)) was 0.0537 µM. It also gave an LC50 (NCI/ADR-RES [3]; read-out: pLC50 (converted)) of over 100 µM, a TGI (NCI/ADR-RES [3]; read-out: pTGI (converted)) of 37.2 µM and a growth at 0.01 µM (SNB-19) of 98%. For the same molecule, the growth at 0.1 µM (OVCAR-5) was 86%, the growth at 0.1 µM (CAKI-1) was 62% and the growth at 0.1 µM (TK-10 [4]) was 46%. The growth at 10 µM (T47D) was 52%, the growth at 100 µM (NCI/ADR-RES [5]) was -7% and the growth at 10 µM (UACC-62) was 5%. The growth at 100 µM (SN12C) was -1%, the growth at 0.1 µM (SNB-75) was 47% and the growth at 0.01 µM (TK-10 [6]) was 90%. For the same molecule, the growth at 100 µM (OVCAR-8) was 4%, the growth at 100 µM (OVCAR-3) was -21% and the GI50 (MDA-MB-231; read-out: GI50) was 0.45 µM. It also gave a CC50 (MDA-MB-231; read-out: LC50 (the source's name)) of over 100 µM, a TGI (MDA-MB-231; read-out: TGI) of 34.2 µM and a GI50 (MDA-MB-231; read-out: pGI50 (converted)) of 0.447 µM. The CC50 (MDA-MB-231; read-out: pLC50 (the source's name) (converted)) was over 100 µM, the TGI (MDA-MB-231; read-out: pTGI (converted)) was 33.9 µM and the growth at 0.1 µM (COLO 205) was 37%. For the same molecule, the growth at 100 µM (HOP-92) was -21%, the growth at 0.1 µM (SR) was 42% and the EC (Paracentrotus lividus) was 1 µM. For the same molecule, the growth at 10 µM (NCI-H522) was -6%, the growth at 100 µM (OVCAR-4) was 15% and the growth at 1 µM (SK-MEL-5) was 29%. The growth at 0.01 µM (IGROV-1) was 97% and the growth at 100 µM (U-251) was -4%.
